Active and inactive are the calls of the source.

For data set [1], the system named is Mus musculus. The experiment in a line: Antinociceptive activity in Swiss mouse assessed as inhibition of phenyl-p-benzoquinone-induced writhing response at 10 mg/kg, ip administered 30 mins prior to phenyl-p-benzoquinone-challenge measured for 20 mins. Type of data set: functional, organism-based. Set-up: dose 10 mg/kg. The method, boiled down: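 Pretreatment ip 30 min before ip phenyl-p-benzoquinone (1890 μg/kg in 2% DMSO/saline). Cumulative writhing score counted over 20 min. Six mice per group; representative of two experiments.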
(In general: An intraperitoneal irritant provokes the stretching counted in writhing tests.)

For data set [2], the system named is Mus musculus. Nature of the data set: Antinociceptive activity in Swiss mouse assessed as inhibition of carrageenan-induced mechanical hyperalgesia at 1 to 3 mg/kg, ip administered 30 mins prior to carrageenan-challenge measured after 5 hrs by electronic pressure-meter test. Type of data set: functional, organism-based. In short, it runs like this:
(§1)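 Doses of 1–10 mg/kg given ip 30 min before intraplantar carrageenan (300 μg/paw). Electronic pressure-meter applied to mice on a wire grid floor; paw withdrawal with flinching was the end point, and each value is the average of three readings. Result reported as Δ withdrawal threshold (g) from baseline at 1, 3 and 5 h. Six mice per group; two-way ANOVA.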

The subject of data set [3] is Mus musculus. The experiment in a line: Hepatotoxicity in Swiss mouse assessed as change in plasma ALT level at 10 mg/kg, ip for 7 days. It counts as toxicity, organism-based. The arrangement: dose 10 mg/kg, route intraperitoneal. The settings on record: in vivo, 168 h. The method, boiled down: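 Mice dosed daily ip at 10 mg/kg for 7 days; vehicle was saline or Tris/HCl pH 8.0. Plasma AST and ALT measured with a diagnostic kit.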

For data set [4], the system named is Mus musculus. The experiment in a line: Antinociceptive activity in Swiss mouse assessed as inhibition of acetic acid-induced writhing response at 10 mg/kg, ip administered 30 mins prior to acetic acid-challenge measured for 20 mins. Type of data set: functional, organism-based. Set-up: dose 10 mg/kg. The method, boiled down:
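Doses of 0.3–10 mg/kg given ip in saline 30 min before ip acetic acid (0.8% v/v in saline, 10 mL/kg). Cumulative abdominal writhing counted over 20 min and presented in 2-min intervals. Six mice per group; representative of two experiments.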

Data set [5] deals with Mus musculus. Nature of the data set: Antinociceptive activity in Swiss mouse assessed as decrease in complete Freund's adjuvant-induced time spent for licking paw at 10 mg/kg, ip administered 30 mins prior to complete Freund's adjuvant-challenge measured after 30 mins. It counts as functional, organism-based. Set-up: dose 10 mg/kg. The method, boiled down:
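Dosed ip 30 min before intraplantar CFA (10 μL/paw). Flinches and licking time of the injected paw counted over 0–30 min and expressed as totals for 30 min. Six mice per group; representative of two experiments.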

The test system of data set [6] is Mus musculus. The experiment in a line: Antinociceptive activity in Swiss mouse assessed as inhibition of carrageenan-induced thermal hyperalgesia at 3 to 10 mg/kg, ip administered 30 mins prior to carrageenan-challenge measured after 1 to 5 hrs by hot plate test. Type of data set: functional, organism-based. In short, it runs like this:
(§2)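 Doses of 1–10 mg/kg given ip 30 min before intraplantar carrageenan (300 μg/paw). Hot plate held at 55 °C; latency to jump or lick paws recorded at 1, 3 and 5 h, with a 30 s cutoff. Two baseline latencies taken at least 10 min apart. Six mice per group.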
(In hot-plate and tail-flick tests a longer latency is read as antinociception.)

The test system of data set [7] is Mus musculus. The experiment in a line: Antinociceptive activity in Swiss mouse assessed as decrease in formalin-induced time spent for licking paw at 10 mg/kg, ip administered 30 mins prior to formalin-challenge measured after 30 mins. Type of data set: functional, organism-based. The arrangement: dose 10 mg/kg. In short, it runs like this: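 Given ip 30 min before intraplantar formalin (25 μL of 1.5% in saline). Paw flinches and licking time recorded from 0 to 30 min in 5-min bins, covering the first (0–5 min) and second (10–30 min) phases. Six mice per group; representative of two experiments.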

For data set [8], the system named is Mus musculus. Nature of the data set: Antinociceptive activity in Swiss mouse assessed as decrease in capsaicin-induced time spent for licking paw at 10 mg/kg, ip administered 30 mins prior to capsaicin-challenge measured after 5 mins. Type of data set: functional, organism-based. Set-up: dose 10 mg/kg. The method, boiled down:
(§3)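 Pretreatment ip 30 min before intraplantar capsaicin (1.6 μg/paw), given after an adaptation period. Mice observed individually for 5 min afterwards. Total flinches and time spent licking the injected paw were scored. Six mice per group; representative of two experiments; one-way ANOVA with Tukey's test.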

Data set [9] has as its system Mus musculus. The experiment in a line: Antinociceptive activity in Swiss mouse assessed as inhibition of capsaicin-induced thermal hyperalgesia at 10 mg/kg, ip administered 30 mins prior to capsaicin-challenge measured after 1 to 3 hrs by hot plate test. It counts as functional, organism-based. The arrangement: dose 10 mg/kg. The method, boiled down: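 Dosed at 10 mg/kg ip 30 min before intraplantar capsaicin (1.6 μg/paw). Mechanical hyperalgesia measured by electronic pressure-meter as Δ withdrawal threshold (g), average of three readings. Thermal hyperalgesia measured as hot-plate latency at 55 °C with a 30 s cutoff. Both read at 1, 3 and 5 h. Six mice per group.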

Data set [10] concerns Mus musculus. The experiment in a line: Antinociceptive activity in ip dosed Swiss mouse assessed as inhibition of carrageenan-induced thermal hyperalgesia administered 30 mins prior to carrageenan-challenge measured after 1 to 5 hrs by hot plate test. Type of data set: functional, organism-based. The method, boiled down:
as §2

For data set [11], the system named is Mus musculus. The experiment in a line: Neurotoxicity in Swiss mouse assessed as change in motor response at 10 mg/kg, ip after 1.5 hrs by rotarod test (reference value: 180 seconds). Type of data set: toxicity, organism-based. Set-up: dose 10 mg/kg, route intraperitoneal. The settings on record: in vivo. The method, boiled down: (§4)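 Rota-rod with a 2.5 cm bar at 22 rpm. Mice pre-selected 24 h earlier by staying on the bar for two consecutive 180 s periods. Given 10 mg/kg ip (vehicle 2% DMSO in saline) and tested at 1.5, 3.5 and 5.5 h, with a 180 s cutoff. n = 6.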
(The rotarod test checks motor coordination on a turning rod.)

For data set [12], the system named is Mus musculus. Nature of the data set: Neurotoxicity in Swiss mouse assessed as change in motor response at 10 mg/kg, ip after 3.5 hrs by rotarod test (reference value: 180 seconds). The arrangement: dose 10 mg/kg, route intraperitoneal. Type of data set: toxicity, organism-based. The settings on record: in vivo. The method, boiled down: as §4
Data set [13] relates to Mus musculus. The experiment in a line: Antinociceptive activity in Swiss mouse assessed as inhibition of complete Freund's adjuvant-induced mechanical hyperalgesia at 10 mg/kg, ip administered 24 hrs after complete Freund's adjuvant-challenge for seven days by electronic pressure-meter test. Type of data set: functional, organism-based. Set-up: dose 10 mg/kg. In short, it runs like this:
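Treatment at 10 mg/kg ip given daily, starting 24 h after intraplantar CFA (10 μL/paw), for seven days. Electronic pressure-meter (Δ threshold, g) and hot plate (55 °C, 30 s cutoff) read every 24 h over days 1–8. Six mice per group.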

Data set [14] deals with Mus musculus. Nature of the data set: Antinociceptive activity in Swiss mouse assessed as inhibition of capsaicin-induced paw flinching at 10 mg/kg, ip administered 30 mins prior to capsaicin-challenge measured after 5 mins. The arrangement: dose 10 mg/kg. It counts as functional, organism-based. The method, boiled down: as §3
The test system of data set [15] is Mus musculus. Nature of the data set: Toxicity in Swiss mouse assessed as change in myeloperoxidase activity in stomach at 10 mg/kg, ip for 7 days by spectrophotometric analysis. Type of data set: organism-based. The arrangement: dose 10 mg/kg, route intraperitoneal. Particulars: in vivo, 168 h. The method, boiled down:
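Mice dosed daily ip at 10 mg/kg for 7 days. Stomach homogenized in 50 mM phosphate buffer pH 6.0 with 0.5% HTAB and centrifuged at 16100g. Supernatant mixed with o-dianisidine (0.167 mg/mL) and 0.015% H2O2; read at 450 nm three times within 1 min. Activity expressed as neutrophils ×10⁴/mg tissue against a neutrophil standard curve.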

In data set [16] the test system is Mus musculus. The experiment in a line: Antiinflammatory activity in Swiss mouse assessed as inhibition of carrageenan-induced IL-6 production 10 mg/kg, ip administered 30 mins prior to carrageenan-challenge measured after 3 hrs by ELISA. The settings on record: at 10 mg/kg. The arrangement: dose 10 mg/kg. Type of data set: functional, organism-based. The method, boiled down:
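Compound given ip in saline 30 min before intraplantar carrageenan (300 μg/paw). Paw skin taken 3 h later and homogenized in 500 μL buffer with protease inhibitors. TNF-α, IL-1β, IL-6, IL-33 and IL-10 measured by ELISA, reported as pg/100 mg tissue. Saline-injected paws served as controls. Six mice per group; representative of two experiments.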

The subject of data set [17] is Mus musculus. The experiment in a line: Antinociceptive activity in ip dosed Swiss mouse assessed as inhibition of carrageenan-induced mechanical hyperalgesia administered 30 mins prior to carrageenan-challenge measured at 1 to 5 hrs by electronic pressure-meter test. Type of data set: functional, organism-based. The method, boiled down:
as §1

Data set [18] deals with Mus musculus. The experiment in a line: Antinociceptive activity in Swiss mouse assessed as inhibition of carrageenan-induced mechanical hyperalgesia at 10 mg/kg, ip administered 30 mins prior to carrageenan-challenge measured after 1 to 5 hrs by electronic pressure-meter test. It counts as functional, organism-based. The arrangement: dose 10 mg/kg. In short, it runs like this:
as §1

Regarding `O=c1cc(-c2ccc(O)cc2)oc2c([C@@H]3O[C@H](CO)[C@@H](O)[C@H](O)[C@H]3O)c(O)cc(O)c12` [VITEXIN], the inhibition entry in [1], in data set [2], in [4], in data set [5], in data set [6] and in data set [7] was “Active” throughout. Besides, the inhibition entry in data set [8], in [9], in data set [13], in data set [14], in [16] and in [18] was “Active” each time. Also, the Activity entry in data set [3] and in data set [15] was “Non-toxic” each time. The inhibition result in [10] and in data set [17] was “Dose-dependent effect” in each case. Besides, the Time in data set [11] and in data set [12] was 180 s throughout.

(Values after ChEMBL document CHEMBL2384933, “Vitexin inhibits inflammatory pain in mice by targeting TRPV1, oxidative stress, and cytokines” (J Nat Prod, 2013).)
